# High-throughput results (PubChem BioAssay)
# Sampled rows, rich in hits. Any-hit rate of the full collection: about 2.1%.
# Autophagy HCS: autophagy modulation, high-content screen | calls only at 10 µM (by protocol) | AID 463193 | MEF GFP-LC3 puncta imaging; test concentration mostly 10 µM | 0.98% of 190,000 active;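 active = percentage of spot-positive cells more than 3 SD above its plate mean, without a fluorescence outlier flag or 80% toxicity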;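 also: spot-positive cell cutoff set from DMSO-treated cells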
# MT stabilizer: stabilizes microtubules in HeLa cells; HeLa tubulin immunostaining HCS, 24 h; share of cells brighter than vehicle mean+2SD; % tubulin-high responders, % at 10 µM; 0.83% of 200,000 active;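 active = plate Z-score above 3 for both tubulin-high and condensed-nucleus cell shares, with cell loss under 80%, at 10 µM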;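 also: anti alpha tubulin signal scored within the nucleus-defined area of each cell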
# ABCB1 inh: inhibitors of human ABCB1 transporter, ABCG2 counter-screen | P08183 | CCRF-Adr cells, JC-1 efflux, flow cytometry | inhibition, % at 6.6 µM | 0.067% of 190,000 active | AID 1326; in the data active = inhibition above about 40%;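 also: 0% = vehicle and 100% = reference inhibitor; higher value means more JC-1 retained so stronger ABCB1 efflux block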
# Arbovirus inh: antivirals against arbovirus infection. inhibition, % at 10 µM. arbovirus infection cell-based antiviral screen. 0.37% of 200,000 active; in the data active = inhibition above about 30%
# bCat nuc transl: beta-catenin nuclear translocation modulation | HeLa beta-catenin nuclear translocation, immunofluorescence imaging | nuclear translocation activity, % at 5 µM | 0.3% of 190,000 active | AID 1665;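 active = nuclear translocation activity above 50% at 5 µM, with a well cell count of 50 or more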;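 also: per-cell ratio of nuclear to cytoplasmic median beta-catenin stain intensity; plate controls were DMSO negative control for no effect and GSK-3 inhibitor IX positive control for full effect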
#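 Test system: human HeLa cell line; Doses: 5 µM primary, 0.02–20 µM confirmation; Incubation: 24 h compound exposure, 37°C; Detection: beta-catenin immunofluorescence imaging with DAPI; Read-out: beta-catenin nuclear/cytoplasmic ratio, % activation.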
# ABCG2 inh: blocks JC-1 efflux by human ABCG2 transporter; inhibition, % at 6.6 µM; Q9UNQ0; AID 1325; IgMXP3 cells, flow cytometry; 0.1% of 190,000 active;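 active = inhibition above 80%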;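 also: 0% = DMSO and 100% = nicardipine control wells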
#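 Measure – % inhibition of efflux relative to nicardipine and DMSO · Test system – ABCG2 IgMXP3 and barcoded ABCB1 CCRF-Adr cell mix · Control set – nicardipine as high control, DMSO as low control · Compound – one concentration, 6.6 µM final · Signal – flow cytometry of retained JC-1 fluorescence · Timing – 10 min exposure at 25 °C with rotation, no wash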
# The depositor's hits bear a star; i = inactive; / = no result given; + = active, no number.
SMILES,Autophagy HCS,MT stabilizer,ABCB1 inh,Arbovirus inh,bCat nuc transl,ABCG2 inh
CCCc1[nH]nc2c1C1(C(=O)N(C(C)C)c3ccccc31)C(C#N)=C(N)O2 (stereo not given),+,6,1,-1,-2,1
O=C1c2cccc3c(N4CCCCC4)ccc(c23)C(=O)N1c1ccc(Cl)cn1,+,2,/,/,/,/
COc1cc2c(cc1OC)CN(c1ccc([N+](=O)[O-])cc1Cl)CC2,i,2,1,4,0,3
CCCCC(=O)Nc1cc(OC)c(NC(=S)NC)cc1OC,i,2,0,-3,0,1
CCC(CC)c1nnc(NC(=O)C2COc3ccccc3O2)s1 (stereo not given),i,2,1,8,-4,4
Cc1c(N=C2N=C(NC(=O)c3cccs3)c3ccccc32)c(=O)n(-c2ccccc2)n1C,+,7,1,-11,-7,26
CCOc1ccccc1NC(=O)C(NCC1(N2CCCCC2)CCCCC1)c1ccccc1 (stereo not given),+,3,1,6,2,1
Cc1ccc(-c2cc3ccccc3nc2N2CCOCC2)cc1,+,2,0,-13,-2,0
O=C(CSCc1ccco1)Nc1cc(C(F)(F)F)ccc1N1CCOCC1,+,3,0,2,-4,0
COC(=O)c1[nH]c2ccc(F)cc2c1NS(=O)(=O)c1ccc(OC)cc1,i,23*,0,-10,40,24
CCOc1ccccc1NC(=O)CCn1cccc1,i,4,0,1,1,9
N/N=C1\CCCc2c1[nH]c1ccc([N+](=O)[O-])cc21,/,/,/,/,5,/
Cc1cc(C)cc(N(CC(=O)NCc2ccco2)C(=O)CCC(=O)Nc2nccs2)c1,i,4,-2,-6,-1,6
COCCCNc1nc(-c2ccncc2)nc2ccccc12,i,5,0,33*,-4,4
CC(=O)NS(=O)(=O)c1ccc(NC(=O)/C=C/c2ccccc2)cc1,i,3,0,7,0,0
COc1ccc(-n2c(SC3CCOC3=O)nc3ccccc32)cc1 (stereo not given),i,4,0,5,-4,1
C(=C\c1ccccc1)/CSc1nnc(-c2cnccn2)n1Cc1ccco1,i,5,2,2,56*,13
COc1ccc(CCN=C(N)NS(=O)(=O)c2ccc(C)cc2)cc1OC,i,2,0,-4,-1,2
CCOc1ccc(Nc2nc(Cc3nnc(SCC(=O)NCc4ccco4)n3CC)cs2)cc1,i,16,0,-12,148*,1
CC(C)c1nc(SCC(=O)Nc2ccc3c(c2)OCCO3)c2c(=O)n(C)c(=O)n(C)c2n1,/,22*,0,-6,2,2
CSc1cc(-c2ccc(Cl)cc2)n(Cc2ccccc2)c(=O)c1C#N,i,1,0,-3,/,0
CCN(c1ccccc1)S(=O)(=O)c1ccc(C(C(=O)OC)C(=O)OC)c([N+](=O)[O-])c1,i,4,1,8,-5,6
COCCn1c(-c2ccccc2)cnc1SCC(=O)Nc1cccc2ccccc12,i,1,1,38*,-2,0
O=C1/C(=C/c2ccc(C(=O)O)cc2)CCC/C1=C\c1ccc(C(=O)O)cc1,i,2,1,5,/,12
CCCCCCCCCCNC(=O)C(=O)Nc1ccccn1,i,3,0,11,-1,2
SMILES,Autophagy HCS,MT stabilizer,ABCB1 inh,Arbovirus inh,bCat nuc transl,ABCG2 inh
CCOc1ccc(NC(=NCc2ccc3c(c2)OCO3)SC2CC(=O)N(c3ccc(OCC)cc3)C2=O)cc1 (stereo not given),i,25*,0,-21,0,2
CNC(=O)c1sccc1S(=O)(=O)Cc1c(Cl)cccc1Cl,i,1,0,6,/,2
CCOc1cc(NC(=O)c2ccco2)c(OCC)cc1NC(=O)COc1ccccc1C,+,3,/,/,/,/
COCC(=O)N1CCCN(c2nc3c(C)cccc3cc2C#N)CC1,i,38,1,2,-2,3
CCCCCOC(=O)c1[nH]c2c(c1C)C(=O)CC(c1ccco1)C2 (stereo not given),i,10,2,-1,59*,31
Cc1cc(NC(=O)COc2cccc(Oc3ccccc3)c2)no1,+,2,0,-19,0,-1
COc1ccc([N+](=O)[O-])cc1COc1cc(C)cc2oc(=O)cc(-c3ccccc3)c12,i,18*,14,2,-5,21
CCCN1C/C(=C/c2ccc3c(c2)OCO3)C(=O)/C(=C/c2ccc3c(c2)OCO3)C1,i,4,1,-34,1,3
C/C(=N\NC(=O)c1cccc(F)c1)c1ccc(Br)s1,i,34*,0,-27,22,2
CCc1ccc(N2C(=O)/C(=C/c3cccs3)N(CC(=O)OC)C2=S)cc1,+,6,0,-4,/,2
COc1ccc(OC)c(/C=N/Nc2nncn2/N=C/c2cc(OC)ccc2OC)c1,i,32*,0,-19,/,5
Cc1cc(C[n+]2ncsc2N)c2ncccc2c1,/,/,/,/,0,/
C(=C\c1ccco1)/C1=NN(c2ccccc2)C(c2ccco2)C1 (stereo not given),i,4,0,-6,-6,-8
Cc1ccc(S(=O)(=O)c2cc3c(=O)n4ccccc4nc3n(Cc3ccco3)c2=N)cc1C,+,2,0,-25,/,-2
COc1ccc(NC(=O)c2nc(C)c(C3(C)CC(c4cccnc4)=NO3)s2)cc1 (stereo not given),/,/,/,/,76*,/
CC(=O)Nc1ccc(C2Nc3ccccc3C(=O)N2C2CCCCC2)cc1 (stereo not given),i,1,1,6,-3,3
c1nnn(C23CC4CC(CC(C4)C2)C3)n1,i,2,0,9,-1,-1
O=C(Nc1ccccc1)Nc1ncc([N+](=O)[O-])s1,+,3,0,4,0,9
Cc1ccccc1S(=O)(=O)Oc1ccccc1C(=O)Oc1ccccc1,i,3,1,9,-4,4
O=C(CN1CCCCCC1)N/N=C/c1cccs1,i,2,0,46*,/,2
COc1ccccc1OCC(O)Cn1c(=N)n(Cc2ccccc2)c2ccccc21 (stereo not given),+,3,1,-16,/,2
CCCCOC(=O)CSc1nnc(-c2ccc(Cl)cc2Cl)o1,i,5,0,6,0,3
CCOC(=O)c1c(C)n(OC)c2ccc3c(no[n+]3[O-])c12,i,4,0,-4,/,75
CCN1/C(=C2\SC(=S)N(Cc3ccccc3)C2=O)Sc2ccccc21,+,9,-1,-4,0,-4
